Only some compounds are listed: those with a hit (about 4.5% of all), similar ones and a draw of the others.
GPR7 antag – antagonists of human GPR7 (neuropeptides B/W receptor 1). GPR7-expressing cells, fluorescence antagonist assay. inhibition, % at 4.4 µM. 290,000 compounds, 1.1% hits. AID 1861; in the data active means inhibition above about 16%, passing the limit was not always enough;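 further: cells stimulated with the agonist NPW; 0% = agonist with vehicle and 100% = vehicle without agonist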
TAAR1 agonist – agonists of human TAAR1 | CHO RD-HGA16 TAAR1, Fluo-8 calcium fluorescence; vehicle wells 0%, saturating PEA agonist 100% | activation, % at 3 µM | 360,000 compounds, 0.99% hits | Q96RJ0;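 active means activation above the mean activation of all test compounds in the run plus 3 SD, cut at about 38% in these data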
Target sequence (Q96RJ0 whole entry, looked up): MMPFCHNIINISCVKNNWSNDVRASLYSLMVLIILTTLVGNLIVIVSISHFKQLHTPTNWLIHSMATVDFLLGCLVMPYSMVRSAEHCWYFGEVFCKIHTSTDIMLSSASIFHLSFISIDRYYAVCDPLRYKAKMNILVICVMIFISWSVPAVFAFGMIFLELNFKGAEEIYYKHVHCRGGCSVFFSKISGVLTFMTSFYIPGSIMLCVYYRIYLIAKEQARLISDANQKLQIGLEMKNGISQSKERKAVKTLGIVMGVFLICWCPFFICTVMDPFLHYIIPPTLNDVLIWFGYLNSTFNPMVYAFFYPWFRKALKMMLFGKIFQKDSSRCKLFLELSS
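Repeats: no replicates (n 1) | Material: CHO-derived RD-HGA16 cells with stable Gα16 and human TAAR1 | Technique: Kinetic Fluo-8 calcium fluorescence | Schedule: 17-24 h seeding, 75 min 37 °C dye, 30 min RT | Evaluation: % activation from peak over basal fluorescence ratio, DMSO-to-PEA scaled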
OX1R antag-1 – antagonists of human orexin 1 receptor. O43613. 330,000 compounds, 0.43% hits. CHO/OX1R cells, Fluo-8 calcium fluorescence, orexin A. inhibition, % at 5 µM;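 active means inhibition above its plate's threshold, mean inhibition of all tested compounds on the plate plus 3 SD, cut at about 37% in these data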;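 further: 0% = orexin A challenge wells and 100% = SB-334867-A antagonist wells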
TAAR1 antag – antagonists of human TAAR1. Q96RJ0. CHO RD-HGA16 TAAR1, Fluo-8 calcium fluorescence, antagonist. inhibition, % at 3 µM. 360,000 compounds, 1.5% hits. AID 624466;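 active means inhibition above a per-plate cutoff, the mean inhibition of test compounds on that plate plus 3 SD, cut at about 49% in these data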;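 further: 0% = DMSO plus EC80 beta-PEA response and 100% = DMSO alone without agonist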
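test system = CHO RD-HGA16 cells bearing hTAAR1 | replication = singlicate | controls = DMSO-only wells and EC80 β-PEA-stimulated wells | reagent = EC80 β-phenethylamine stimulus | read-out basis = percent inhibition of PEA-evoked calcium signal, max/basal emission ratio | schedule = seeding 17-24 h prior, 75-min 37 °C, 30-min RT dye loading | signal = kinetic Fluo-8 calcium fluorescence measurement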
CHO parental Ca – signal in parental CHO cells, OX1R antagonist counter-screen. parental CHO-K1, ATP-induced calcium, Fluo-8 fluorescence. inhibition, % at 5.6 µM. 330,000 compounds, 0.63% hits;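 active means inhibition above that plate's mean sample inhibition plus 3 SD, cut at about 26% in these data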;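 further: 0% = ATP-challenged DMSO wells and 100% = DMSO wells without ATP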
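Test system: untransfected parental CHO cell line; also added: ATP stimulus; dosing: 5.6 µM, single dose; signal: calcium-sensitive Fluo-8 fluorescence; measure: percent inhibition of ATP-evoked calcium rise, normalized to controls; benchmarks: low control ATP plus DMSO, high control DMSO only; replication: one well per compound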
OX1R antag-2 – antagonists of human orexin 1 receptor (OX1R). O43613. OX1R-expressing cells, FRET antagonist read-out. inhibition, % at 6.6 µM. 330,000 compounds, 1.8% hits; in the data active means inhibition mostly above about 38%, no sharp cut-off; inactive means mostly below about 40%;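 further: 0% = agonist challenge alone and 100% = reference antagonist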
TAAR1 nonsel count – nonselective antagonism, TAAR1 counter-screen. shares compounds with TAAR1 antag. counterscreen cell line, calcium fluorescence, antagonist mode. inhibition, % at 3 µM. 2,400 compounds, 77% hits; in the data active means inhibition above about 22%;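 further: CHO-Ga16 host cells stimulated with ATP at an EC80 level; 0% = agonist EC80 plus vehicle and 100% = vehicle without agonist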
TAAR1 antag conf – human TAAR1 antagonism, confirmed | AID 651785 | inhibition, % at 3 µM | TAAR1-expressing cells, fluorescence antagonist read-out | 2,400 compounds, 40% hits | shares compounds with TAAR1 antag; in the data active means inhibition above about 49%;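 further: CHO-Ga16 host cells challenged with agonist PEA near its EC80; 0% = agonist at EC80 plus vehicle and 100% = vehicle with no agonist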
Ga16 ag counter – counter-screen for TAAR1 antagonists: nonselective Ga16 agonists; shares compounds with TAAR1 antag; Ga16-expressing cells, calcium fluorescence, agonist counterscreen; activation, % at 3 µM; 2,400 compounds, 18% hits; AID 651953; in the data active means activation above about 12%;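 further: 0% = vehicle wells and 100% = saturating stimulus response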
TAAR1 ag counter – activates human TAAR1 in antagonist counter-screen; shares compounds with TAAR1 antag; hTAAR1 cell line, fluorescence activation, agonist mode; activation, % at 3 µM; 2,400 compounds, 2% hits; in the data active means activation above about 37%;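 further: CHO cells stably expressing TAAR1 with calcium dye readout; 0% = DMSO vehicle and 100% = full agonist response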
* hit, by the source's call; x = no result given.

SMILES	GPR7 antag	TAAR1 agonist	OX1R antag-1	TAAR1 antag	CHO parental Ca	OX1R antag-2	TAAR1 nonsel count	TAAR1 antag conf	Ga16 ag counter	TAAR1 ag counter
CCOC(=O)c1ccc2ncc(C(=O)OCC)c(Nc3ccc(N4CCOCC4)cc3)c2c1	-9	10	-25	57*	-21	36	36*	57*	6	3
Cc1nn(-c2ccccc2)c(C)c1NC(=O)COC(=O)CCCOc1ccccc1	x	14	-14	57*	10	14	19	38	10	9
COc1ccc(CC(=O)Oc2ccccc2Cl)cc1S(=O)(=O)N1CCOCC1	x	4	6	-2	-8	2	x	x	x	x
COc1ccc(/C=N/NC(=O)c2cccc(NC(=O)c3ccc(Cl)cc3)c2)c(OC)c1	-4	4	-14	57*	-14	14	29*	48	5	4
Cc1c(C(=O)NCCC#N)sc(=O)n1Cc1ccccc1F	x	0	x	10	x	x	x	x	x	x
O=C(Nc1ccc2c(c1)OCCO2)C1c2ccccc2OCC(=O)N1Cc1cccnc1 (stereo not drawn)	x	0	x	1	x	x	x	x	x	x
COc1ccc2[nH]c(=O)c(CN(c3ccccc3OC)S(=O)(=O)c3ccccc3)cc2c1	-4	10	-34	74*	-15	8	33*	49*	9	9
C=CC[C@@H](CC(=O)N[C@H](CO)Cc1ccccc1)C(=O)NC[C@H](OC(=O)[C@@H](CC=C)Cc1ccc(F)cc1)c1ccccc1	x	19	21	69*	-21	28	30*	56*	8	7
CCN1C(=O)C(CC(=O)Nc2ccc(OC)cc2)N(CCc2ccc(F)cc2)C1=S (stereo not drawn)	13	11	-8	69*	-2	6	42*	59*	13*	12
O=C(COc1ccccc1)Nc1cccc(-c2nc3cc4ccccc4cc3[nH]2)c1	-2	15	-11	69*	-21	32	38*	59*	8	4
O=C(OCn1ncc(Cl)c(Cl)c1=O)c1ccc(C(F)(F)F)cc1	-4	13	x	66*	x	x	35*	40	6	7
COc1ccc(C(=O)c2[nH]c(N)c(C(=O)NCCc3c[nH]c4ccccc34)c2-c2ccc(C(F)(F)F)cc2)cc1	x	3	x	-20	x	x	x	x	x	x
Cn1c(SCC2CCCO2)nnc1-c1ccncc1 (stereo not drawn)	-14	4	-6	-14	-9	-8	x	x	x	x
O=C(O)c1ccc(COc2ccccc2C=C2C(=O)c3ccccc3C2=O)cc1	3	30	-11	75*	5	29	37*	54*	11	23
Cc1ccccc1C(=O)N[C@@H](CC(C)C)C(=O)N1CCC[C@H]1C(=O)NCc1ccccc1	x	0	x	-12	x	x	x	x	x	x
CC(C)Cn1c(N)c(C(=O)CSc2ccccc2)c(=O)n(C)c1=O	-6	21	13	66*	15	15	49*	65*	16*	14
COc1ccc(-c2ccc3c(c2)O[C@H](CN(C)C(=O)Nc2ccccc2F)[C@@H](C)CN([C@H](C)CO)S3(=O)=O)cc1	x	3	x	-17	x	x	x	x	x	x
COc1cc(/C=N/NC(=O)c2cccc(NC(=O)c3ccccc3)c2)ccc1O	-6	14	-14	65*	-23	11	31*	57*	7	7
